Data: PubChem BioAssay AID1617 (Sanford-Burnham Center for Chemical Genomics, 2009)
Activity calls are given as the source filed them.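 Rule for the calls: active = compound at least 90% bound to plasma protein at 1 µM; inactive = the rest.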

Test system: human plasma protein binding, RED dialysis, LC/MS/MS
Assay: fraction bound to human plasma proteins – biochemical, rapid equilibrium dialysis, LC/MS/MS, ADME assay, late-stage follow-up (AID 1617)
Settings: stronger effect = higher value
Summary of the method: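 Material: spiked plasma, equilibrium dialysis; buffer or medium: Isotonic PBS, pH 7.4; compound dosing: two single doses, 1 and 10 µM final, 0.1% DMSO; timing: 4 h dialysis, 37 °C, shaken; technique: LC/MS/MS of matrix-matched buffer-side and plasma-side aliquots; read-out basis: percent bound, 100 minus free percentage from buffer-to-plasma concentration ratio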

## Cc1cc(OCC(=O)Nc2ncn[nH]2)ccc1Cl
At 1 µM
  plasma protein bound: 27.9% (inactive)
Percent bound, at 10 µM
  plasma protein bound: 16.8%
